Tested on: MS2 coat protein
Assay: apparent Kd, MS2 coat protein; higher = weaker binding; RNA-MaP array; FMN 200 µM where present
Procedure, shortened: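 The apparent Kd is reported as the median of filtered per-cluster binding-curve fits. To get these curves, designs transcribed by stalled E. coli RNA polymerase on Illumina sequencing-chip clusters were titrated with SNAP-549-labelled MS2 coat protein from 0.7 or 1.5 nM, doubling to 3 µM. Titrations were run without and then with constant ligand in 100 mM Tris-HCl pH 7.5, 80 mM KCl, 4 mM MgCl2, BSA, DTT, yeast tRNA and Tween-20, and green signal was normalised to red-channel RNA signal and control-cluster median Fmax.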

[1] = designed as: OFF switch for flavin mononucleotide, no ligand
[2] = ligand present: flavin mononucleotide, designed as: OFF switch for flavin mononucleotide
[3] = designed as: ON switch for flavin mononucleotide, no ligand
[4] = ligand present: flavin mononucleotide, designed as: ON switch for flavin mononucleotide

## CGAGUGUAAGGAUAUUCGGCACUAGGGACCACCCUAGUGUAGAAGAAGGUACAUGAGGAUCACCCAUGUGGUUA
[1]
  apparent Kd: 369 nM
[2]
  apparent Kd: 428 nM

## CGAUAAAGGUGAGGAUAUGAGAAUAGAAAGAAAUCAGAAGGCACACAUGAGGAUCACCCAUGUGAGUUCUCGAGAUUACAUGGU
[1]
  apparent Kd: 15.5 nM
[2]
  apparent Kd: 17.9 nM

## CGAUAAUAUAGAGGAUAUGUUUAACAUGAGGAUCACCCAUGUGACAUGGGAUUAAUAUAUAACUUACAGAAGGCUAUACAAUCG
[1]
  apparent Kd: 34.1 nM
[2]
  apparent Kd: 46.9 nM

## CGAUAUAUGAAGGGCGAAAGCCCACAUGAGGAUCACCCAUGUAGAAGGCGGGCCGCAACGCGGCCCGAGGAUAUAUAGUAUACA
[1]
  apparent Kd: 8.05 nM
[2]
  apparent Kd: 8.84 nM

## CGAUAUAUGAAGGGCGAACGCGCACAUGAGGAUCACCCAUGUAGAAGGCGGUCCGCAACGCGGAUCGAGGAUAUAUAGUAUACG
[1]
  apparent Kd: 27.5 nM
[2]
  apparent Kd: 30.7 nM

## CGAUGACAAAGUCAUCGAUUACGAACAUGAGGAUCACCCAUGUAGGAUAUGCUACUCAAAGAGUAGCAGAAGGACAUGUGUCUU
[1]
  apparent Kd: 35.6 nM
[2]
  apparent Kd: 155 nM

## CGAUGGCAUGUAGGAUAUCGAGCUCAAAGAGCUCGAGAAGGACAUGAGGAUCACCCAUGUCCUCACAGACAGUGAGGGCUAUCG
[1]
  apparent Kd: 22.3 nM
[2]
  apparent Kd: 54.7 nM

## CGCAAACAUGAGGAUCACCCAUGUCAAUGUGAUCAAGGAUAUGGGUUCCUAAACGGAACACCAGAAGGUGAGUAGA
[3]
  apparent Kd: 85.2 nM
[4]
  apparent Kd: 23.8 nM

## CGCAAGUAUACAUGAGGAUACAUGAGGAUCACCCAUGUUAUCAGAAGGUACUAUUAGAGAUAGAGUAAGGAUAUGAAAUUUGUG
[3]
  apparent Kd: 7.88 nM
[4]
  apparent Kd: 17.3 nM

## CGCAAGUAUACAUGAGGAUCACCCAUGUUUGAUAGGGUUUUCAGAAGGUACAAUUAGAGAUAGAGUAAGGAUAUGAAAUUUGCG
[3]
  apparent Kd: 125 nM
[4]
  apparent Kd: 24.7 nM

## CGCAAGUCAGGAUAUUCGACUGGUAAAUCAGUGGAUCAGUAGGAGAAGGGACAUGAGGAUCACCCAUGUAUGUA
[1]
  apparent Kd: 43.2 nM
[2]
  apparent Kd: 51.2 nM

## CGCAUGUAAGGAUAUUAGUAGUAGUCAGAAUAGACUAUUACUGAGAAGGUACAUGAGGAUCACCCAUGUAAGCG
[1]
  apparent Kd: 62.9 nM
[2]
  apparent Kd: 419 nM

## CGCCGCACCGGCCUGCGGCAGGGUCAGGAUAUACAUGAGGAUCACCCAUGUGAACGGUGCCCAAUGUAGAAGGGACGAAAAGAA
[1]
  apparent Kd: 17.8 nM
[2]
  apparent Kd: 39.5 nM

## CGCCUCGUGUCGAACAUGAGGAUCACCCAUGUAAUGGGCACCGAGGAUAUCCCGCUGGCGUUAUGGGAGAAGGCGGUGGAUUUA
[1]
  apparent Kd: 45 nM
[2]
  apparent Kd: 131 nM

## CGCCUGUGAGGAUAUCCAUCUGGAUCAGACUAGAUCCUGAUGGAGAAGGCACAUGAGGAUCACCCAUGUCGGCG
[1]
  apparent Kd: 23.1 nM
[2]
  apparent Kd: 22.4 nM

## CGCGAACAUGAGGAUCACCCAUGUGGGUGGAACGUAGGAUAUACGCAGGUCUUUAAAACGGUAGAAGGACGUUCGC
[3]
  apparent Kd: 452 nM
[4]
  apparent Kd: 159 nM

## CGCGAUAGCAUAGGAUAUUGAUACAUGAGGAUCACCCAUGUCAACCAUGAAGCUCGAAUUGUUGACAAGAAGGAUGAGGUCGCG
[3]
  apparent Kd: 81.3 nM
[4]
  apparent Kd: 55.3 nM

## CGCUAAUUAAUUAUAUUAAUUGUACAGGAUAUGUAACAUGAGGAUCACCCAUGUAUUGGGUUUAAACAGAAGGGUAUAUUAGCG
[1]
  apparent Kd: 425 nM
[2]
  apparent Kd: 112 nM

## CGCUACAGCCAGAAGGACAUGAGGAUCACCCAUGUAGGAUAUGGGAGACGCAGUCCCGUGUAGAGAAACUACGCUACUGUAGCG
[3]
  apparent Kd: 430 nM
[4]
  apparent Kd: 183 nM

## CGCUACUACCAGAAGGACAUGAGGAUCACCCAUGUAGGAUAUGGGUUACAAGUACCAGUGUAAAGAAACUACGCUACAGUAGCG
[3]
  apparent Kd: 57.8 nM
[4]
  apparent Kd: 8.73 nM

## CGCUACUACCAGAAGGACAUGAGGAUCACCCAUGUAGGAUAUGGGUUACACGUUCCUGUGUAUUGUUACUACGCUACGUAUGCG
[3]
  apparent Kd: 168 nM
[4]
  apparent Kd: 11.9 nM

## CGCUACUGCCAGAAGGACAUGAGGAUCACCCAUGUAGGAUAUGGGUGACGAGGACCAGUGUAGAGAAACUACGCUACAGUAGCG
[3]
  apparent Kd: 89.4 nM
[4]
  apparent Kd: 47.5 nM

## CGCUAUGACAUAGGAUAUUGGUACAUGAGGAUCACCCAUGUCAACUAUGGAAUAGAAUUAGUUGACAAGAAGGAUGUGGUAGCG
[3]
  apparent Kd: 47.2 nM
[4]
  apparent Kd: 10.3 nM

## CGCUCAAGAGAGAAGGAUAGAGUCAGAAGGCGUUACAUGAGGAUCACCCAUGUAUAGUAGUGUAACGAGGAUAUGAAAUGAGCG
[1]
  apparent Kd: 194 nM
[2]
  apparent Kd: 250 nM

## CGCUCAAUUACUUAGGAUAGAAUCAGAAGGCGUAACAUGAGGAUCACCCAUGUAUAGACGUGUAACGAGGAUAUGAAUUGAGCG
[1]
  apparent Kd: 5.36 nM
[2]
  apparent Kd: 5.34 nM

## CGCUCUAUAUAUUUGGCAAGUAUCAGAAGGCGUUACAUGAGGAUCACCCAUGUUUUGAAUAGUAACGAGGAUAUGAUAUGAGCG
[1]
  apparent Kd: 22 nM
[2]
  apparent Kd: 24.2 nM

## CGCUGCCACGCAGGAUAUGCAUUGGAUUACAAUGCAGAAGGGCGAUUACAUGAGGAUCACCCAUGUGUCGGCAGUGAAGAAGAG
[3]
  apparent Kd: 657 nM
[4]
  apparent Kd: 44.9 nM

Reference: the EternaBench riboswitch data
